Test results reported in ChEMBL document CHEMBL1144399, “Peptoid-peptide hybrids as potent novel melanocortin receptor ligands” (J Med Chem, 2005).
Where a SMILES comes first, the peptide text is derived from it. [ ]: non-standard residue; d: D form. Gly(N(CH2)2(3-indolyl)) = O=C(O)CNCCc1c[nH]c2ccccc12; Gly(N-(CH2)3-guanidino) = N=C(N)NCCCNCC(=O)O; Nle = CCCC[C@H](N)C(=O)O; Nphe = O=C(O)CNCc1ccccc1; NBuGly = CCCCNCC(=O)O; Nlys = NCCCCNCC(=O)O

Columns and labels:
Type in all cases: cell-based, HEK293
Melanocortin receptor 5 [1] = molecular target: T1, Melanocortin receptor 5 (Mus musculus, UniProt P41149); assay: Displacement of [125I]NDP-MSH from mouse melanocortin receptor-5 expressed in 293 HEK cells
T1 sequence (P41149 whole entry): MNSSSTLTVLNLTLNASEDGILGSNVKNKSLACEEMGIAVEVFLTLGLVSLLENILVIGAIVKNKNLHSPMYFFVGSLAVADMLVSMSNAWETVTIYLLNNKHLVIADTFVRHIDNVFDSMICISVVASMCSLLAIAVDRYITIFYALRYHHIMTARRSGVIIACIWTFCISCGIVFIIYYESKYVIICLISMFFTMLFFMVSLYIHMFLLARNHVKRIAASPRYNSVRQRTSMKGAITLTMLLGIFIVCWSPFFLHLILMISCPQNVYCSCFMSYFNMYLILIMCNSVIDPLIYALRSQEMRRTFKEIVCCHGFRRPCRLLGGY
Procedure, shortened: (§1)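 Radioligand competition with [125I]-NDP-MSH on HEK293 cells expressing human MC3, human MC4 or mouse MC5 receptor. Ligands up to 30 µM. IC50 reported as -log(IC50) (M) with 95% confidence ranges. Ligands without activation activity were tested only at a single 30 µM concentration.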

Melanocortin receptor 3 [2] = molecular target: T2, Melanocortin receptor 3 (Homo sapiens, UniProt P41968); assay: Effective concentration against human melanocortin receptor-3 expressed in 293 HEK cells
T2 sequence (P41968 whole entry): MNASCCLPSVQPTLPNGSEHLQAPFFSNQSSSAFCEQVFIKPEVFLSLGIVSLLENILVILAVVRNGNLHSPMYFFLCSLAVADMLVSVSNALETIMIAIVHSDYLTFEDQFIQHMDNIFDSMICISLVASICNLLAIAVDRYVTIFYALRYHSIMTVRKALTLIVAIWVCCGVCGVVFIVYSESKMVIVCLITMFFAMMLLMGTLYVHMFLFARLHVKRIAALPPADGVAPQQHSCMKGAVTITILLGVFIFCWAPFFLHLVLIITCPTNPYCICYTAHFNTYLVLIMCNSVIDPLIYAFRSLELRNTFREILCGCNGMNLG
Procedure, shortened: (§2)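 LacZ reporter-gene activation assay in HEK293 cells expressing human MC3, human MC4 or mouse MC5 receptor. Dose-response curves run up to 30 µM. EC50 reported as -log(EC50) (M) with 95% confidence ranges. Incomplete or absent curves at 30 µM were not assigned values.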

Melanocortin receptor 5 [3] = molecular target: T1, Melanocortin receptor 5; assay: Effective concentration against mouse melanocortin receptor-5 expressed in 293 HEK cells; procedure, shortened: as §2
Melanocortin receptor 3 [4] = molecular target: T2, Melanocortin receptor 3; assay: Displacement of [125I]NDP-MSH from human melanocortin receptor-3 expressed in 293 HEK cells; procedure, shortened: as §1
Melanocortin receptor 4 [5] = molecular target: T3, Melanocortin receptor 4 (Homo sapiens, UniProt P32245); assay: Displacement of [125I]NDP-MSH from human melanocortin receptor-4 expressed in 293 HEK cells; procedure, shortened: as §1
T3 sequence (P32245 whole entry): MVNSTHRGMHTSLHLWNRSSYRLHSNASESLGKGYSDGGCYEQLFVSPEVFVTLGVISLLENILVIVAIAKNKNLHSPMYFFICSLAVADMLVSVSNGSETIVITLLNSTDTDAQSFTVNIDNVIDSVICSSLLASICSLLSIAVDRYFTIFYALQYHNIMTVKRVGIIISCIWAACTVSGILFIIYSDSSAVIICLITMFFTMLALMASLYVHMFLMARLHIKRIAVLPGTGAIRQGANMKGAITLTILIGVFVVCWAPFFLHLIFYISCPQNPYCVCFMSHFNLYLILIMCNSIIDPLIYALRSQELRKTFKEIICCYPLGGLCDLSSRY

Melanocortin receptor 4 [6] = molecular target: T3, Melanocortin receptor 4; assay: Effective concentration against human melanocortin receptor-4 expressed in 293 HEK cells; procedure, shortened: as §2

Row | SMILES | IC50 (Melanocortin receptor 5 [1]) | EC50 (Melanocortin receptor 3 [2]) | EC50 (Melanocortin receptor 5 [3]) | IC50 (Melanocortin receptor 3 [4]) | IC50 (Melanocortin receptor 4 [5]) | EC50 (Melanocortin receptor 4 [6])
1 | CCCCN(CC(=O)NCC(=O)N(CCCCN)CC(=O)N[C@H](Cc1ccccc1)C(=O)N[C@@H](CCCNC(=N)N)C(=O)N[C@@H](Cc1c[nH]c2ccccc12)C(=O)NCC(N)=O)C(C)=O | 794 nM | 2000 nM | 7940 nM | 1260 nM | 63.1 nM | 63.1 nM
2 | CCCC[C@H](NC(C)=O)C(=O)NCC(=O)N[C@@H](CCCCN)C(=O)N[C@H](Cc1ccccc1)C(=O)N(CCCCNC(=N)N)CC(=O)N(CCc1c[nH]c2ccccc12)CC(=O)NCC(N)=O | 501 nM | 501 nM | 12.6 nM | 631 nM | 158 nM | 251 nM
3 | CCCCN(CC(=O)NCC(=O)N[C@@H](CCCCN)C(=O)N[C@H](Cc1ccccc1)C(=O)N[C@@H](CCCNC(=N)N)C(=O)N(CC(=O)NCC(N)=O)Cc1c[nH]c2ccccc12)C(C)=O | 1580 nM | 794 nM | 3980 nM | 1260 nM | 794 nM | 631 nM
4 | CCCC[C@H](NC(C)=O)C(=O)NCC(=O)N[C@@H](CCCCN)C(=O)N[C@H](Cc1ccccc1)C(=O)N(CCCNC(=N)N)CC(=O)N(CCc1c[nH]c2ccccc12)CC(=O)NCC(N)=O | 1000 nM | 158 nM | 15.8 nM | 2000 nM | 79.4 nM | 79.4 nM
5 | CCCC[C@H](NC(C)=O)C(=O)NCC(=O)N(CCCCN)CC(=O)N[C@H](Cc1ccccc1)C(=O)N[C@@H](CCCNC(=N)N)C(=O)N(CCc1c[nH]c2ccccc12)CC(=O)NCC(N)=O | – | – | – | – | – | 2000 nM
6 | CCCC[C@H](NC(C)=O)C(=O)NCC(=O)N[C@@H](CCCCN)C(=O)N[C@H](Cc1ccccc1)C(=O)N(CCCNC(=N)N)CC(=O)N(CC(=O)NCC(N)=O)Cc1c[nH]c2ccccc12 | 2000 nM | 631 nM | 100 nM | 5010 nM | 316 nM | 158 nM
7 | CCCC[C@H](NC(C)=O)C(=O)NCC(=O)N[C@@H](CCCCN)C(=O)N[C@H](Cc1ccccc1)C(=O)N[C@@H](CCCN=C(N)N)C(=O)N(CC(=O)NCC(N)=O)Cc1c[nH]c2ccccc12 | 794 nM | 316 nM | 251 nM | 501 nM | 251 nM | 158 nM
8 | CCCC[C@H](NC(C)=O)C(=O)NCC(=O)N[C@@H](CCCCN)C(=O)N[C@H](Cc1ccccc1)C(=O)N(CCCCN=C(N)N)CC(=O)N[C@@H](Cc1c[nH]c2ccccc12)C(=O)NCC(N)=O | 2000 nM | – | 63.1 nM | 3980 nM | 158 nM | 251 nM
9 | CCCCN(CC(=O)NCC(=O)N[C@@H](CCCCN)C(=O)N[C@H](Cc1ccccc1)C(=O)N[C@@H](CCCNC(=N)N)C(=O)N(CCc1c[nH]c2ccccc12)CC(=O)NCC(N)=O)C(C)=O | – | 3160 nM | – | – | – | 316 nM
10 | CCCC[C@H](NC(C)=O)C(=O)NCC(=O)N[C@@H](CCCCN)C(=O)N[C@H](Cc1ccccc1)C(=O)N[C@@H](CCCNC(=N)N)C(=O)N[C@@H](Cc1c[nH]c2ccccc12)C(=O)NCC(N)=O | – | 7.94 nM | 31.6 nM | 200 nM | 2.51 nM | 0.501 nM
11 | CCCC[C@H](NC(C)=O)C(=O)NCC(=O)N[C@@H](CCCCN)C(=O)N[C@H](Cc1ccccc1)C(=O)N(CCCNC(=N)N)CC(=O)N[C@@H](Cc1c[nH]c2ccccc12)C(=O)NCC(N)=O | 3160 nM | 3980 nM | 251 nM | 5010 nM | 398 nM | 631 nM
12 | CCCC[C@H](NC(C)=O)C(=O)NCC(=O)N[C@@H](CCCCN)C(=O)N[C@H](Cc1ccccc1)C(=O)N[C@@H](CCCN=C(N)N)C(=O)N(CCc1c[nH]c2ccccc12)CC(=O)NCC(N)=O | 10000 nM | 2000 nM | 2000 nM | 7940 nM | 316 nM | 316 nM
13 | CCCCN(CC(=O)NCC(=O)N[C@@H](CCCCN)C(=O)N[C@H](Cc1ccccc1)C(=O)N[C@@H](CCCN=C(N)N)C(=O)N[C@@H](Cc1c[nH]c2ccccc12)C(=O)NCC(N)=O)C(C)=O | – | 25.1 nM | 794 nM | 126 nM | 20 nM | 2.51 nM
14 | CCCC[C@H](NC(C)=O)C(=O)NCC(=O)N[C@@H](CCCCN)C(=O)N(CC(=O)N[C@@H](CCCN=C(N)N)C(=O)N[C@@H](Cc1c[nH]c2ccccc12)C(=O)NCC(N)=O)Cc1ccccc1 (Ac-[Nle]GK[Nphe]RWG-NH2) | – | – | – | – | – | 1260 nM
15 | CCCC[C@H](NC(C)=O)C(=O)NCC(=O)N(CCCCN)CC(=O)N(CC(=O)N[C@@H](CCCN=C(N)N)C(=O)N[C@@H](Cc1c[nH]c2ccccc12)C(=O)NCC(N)=O)Cc1ccccc1 (Ac-[Nle]G[Nlys][Nphe]RWG-NH2) | – | – | – | – | – | 2000 nM

The next lines start with the values.

Row | IC50 (Melanocortin receptor 5 [1]) | EC50 (Melanocortin receptor 3 [2]) | EC50 (Melanocortin receptor 5 [3]) | IC50 (Melanocortin receptor 3 [4]) | IC50 (Melanocortin receptor 4 [5]) | EC50 (Melanocortin receptor 4 [6]) | SMILES
16 | 1260 nM | 158 nM | 316 nM | 3160 nM | 251 nM | 100 nM | CCCCN(CC(=O)NCC(=O)N[C@@H](CCCCN)C(=O)N[C@H](Cc1ccccc1)C(=O)N(CCCN=C(N)N)CC(=O)N(CCc1c[nH]c2ccccc12)CC(=O)NCC(N)=O)C(C)=O
17 | 2000 nM | – | – | 2000 nM | 794 nM | 3980 nM | CCCCN(CC(=O)NCC(=O)N(CCCCN)CC(=O)N[C@H](Cc1ccccc1)C(=O)N[C@@H](CCCNC(=N)N)C(=O)N(CC(=O)NCC(N)=O)Cc1c[nH]c2ccccc12)C(C)=O
18 | 2000 nM | 6310 nM | – | 3980 nM | 1000 nM | 794 nM | CCCCN(CC(=O)NCC(=O)N(CCCCN)CC(=O)N[C@H](Cc1ccccc1)C(=O)N(CCCN=C(N)N)CC(=O)N(CCc1c[nH]c2ccccc12)CC(=O)NCC(N)=O)C(C)=O
19 | 631 nM | 5010 nM | 2000 nM | 794 nM | 158 nM | 1260 nM | CCCC[C@H](NC(C)=O)C(=O)NCC(=O)N(CCCCN)CC(=O)N[C@H](Cc1ccccc1)C(=O)N[C@@H](CCCN=C(N)N)C(=O)N(CC(=O)NCC(N)=O)Cc1c[nH]c2ccccc12
20 | – | 5010 nM | 6310 nM | – | – | 794 nM | CCCCN(CC(=O)NCC(=O)N[C@@H](CCCCN)C(=O)N[C@H](Cc1ccccc1)C(=O)N(CCCN=C(N)N)CC(=O)N[C@@H](Cc1c[nH]c2ccccc12)C(=O)NCC(N)=O)C(C)=O
21 | 3160 nM | – | – | 7940 nM | 794 nM | 501 nM | CCCCN(CC(=O)NCC(=O)N[C@@H](CCCCN)C(=O)N[C@H](Cc1ccccc1)C(=O)N(CCCN=C(N)N)CC(=O)N(CC(=O)NCC(N)=O)Cc1c[nH]c2ccccc12)C(C)=O
22 | 6310 nM | – | – | – | 2000 nM | 6310 nM | CCCCN(CC(=O)NCC(=O)N(CCCCN)CC(=O)N[C@H](Cc1ccccc1)C(=O)N[C@@H](CCCN=C(N)N)C(=O)N(CCc1c[nH]c2ccccc12)CC(=O)NCC(N)=O)C(C)=O
23 | 3980 nM | – | – | – | 3980 nM | 5010 nM | CCCCN(CC(=O)NCC(=O)N(CCCCN)CC(=O)N[C@H](Cc1ccccc1)C(=O)N(CCCN=C(N)N)CC(=O)N(CC(=O)NCC(N)=O)Cc1c[nH]c2ccccc12)C(C)=O
24 | 5010 nM | – | – | – | 5010 nM | 2000 nM | CCCCN(CC(=O)NCC(=O)N[C@@H](CCCCN)C(=O)N(CC(=O)N[C@@H](CCCN=C(N)N)C(=O)N[C@@H](Cc1c[nH]c2ccccc12)C(=O)NCC(N)=O)Cc1ccccc1)C(C)=O (Ac-[NBuGly]GK[Nphe]RWG-NH2)
25 | – | – | 6310 nM | – | 5010 nM | 3160 nM | CCCCN(CC(=O)NCC(=O)N(CCCCN)CC(=O)N[C@@H](Cc1ccccc1)C(=O)N(CCCN=C(N)N)CC(=O)N[C@@H](Cc1c[nH]c2ccccc12)C(=O)NCC(N)=O)C(C)=O (Ac-[NBuGly]G[Nlys]F[Gly(N-(CH2)3-guanidino)]WG-NH2)
26 | – | – | 7940 nM | – | – | – | CCCC[C@H](NC(C)=O)C(=O)NCC(=O)N[C@@H](CCCCN)C(=O)N(CC(=O)N(CCCN=C(N)N)CC(=O)N(CCc1c[nH]c2ccccc12)CC(=O)NCC(N)=O)Cc1ccccc1 (Ac-[Nle]GK[Nphe][Gly(N-(CH2)3-guanidino)][Gly(N(CH2)2(3-indolyl))]G-NH2)
27 | – | – | 501 nM | – | – | 2000 nM | CCCC[C@H](NC(C)=O)C(=O)NCC(=O)N(CCCCN)CC(=O)N[C@@H](Cc1ccccc1)C(=O)N(CCCN=C(N)N)CC(=O)N[C@@H](Cc1c[nH]c2ccccc12)C(=O)NCC(N)=O (Ac-[Nle]G[Nlys]F[Gly(N-(CH2)3-guanidino)]WG-NH2)
28 | 3160 nM | 6310 nM | 3160 nM | – | 3160 nM | 2000 nM | CCCC[C@H](NC(C)=O)C(=O)NCC(=O)N(CCCCN)CC(=O)NC(Cc1ccccc1)C(=O)N(CCCNC(=N)N)CC(=O)N(CC(=O)NCC(N)=O)Cc1c[nH]c2ccccc12 (single isomer, unassigned)
29 | 1580 nM | 3980 nM | 1000 nM | 3980 nM | 501 nM | 398 nM | CCCC[C@H](NC(C)=O)C(=O)NCC(=O)N(CCCCN)CC(=O)NC(Cc1ccccc1)C(=O)N(CCCNC(=N)N)CC(=O)N(CCc1c[nH]c2ccccc12)CC(=O)NCC(N)=O (single isomer, unassigned)
